B1: mMC3R with C-terminal NanoLuc or HaloTag (NanoBRET constructs) (receptor, mouse, UniProt P33033 1-323, looked up)
chain: MNSSCCLSSVSPMLPNLSEHPAAPPASNRSGSGFCEQVFIKPEVFLALGIVSLMENILVILAVVRNGNLHSPMYFFLCSLAAADMLVSLSNSLETIMIAVINSDSLTLEDQFIQHMDNIFDSMICISLVASICNLLAIAIDRYVTIFYALRYHSIMTVRKALTLIGVIWVCCGICGVMFIIYSESKMVIVCLITMFFAMVLLMGTLYIHMFLFARLHVQRIAVLPPAGVVAPQQHSCMKGAVTITILLGVFIFCWAPFFLHLVLIITCPTNPYCICYTAHFNTYLVLIMCNSVIDPLIYAFRSLELRNTFKEILCGCNSMNLG
B2: mMC4R with C-terminal NanoLuc or HaloTag (NanoBRET constructs) (receptor, mouse, UniProt P56450 1-332, looked up)
chain: MNSTHHHGMYTSLHLWNRSSYGLHGNASESLGKGHPDGGCYEQLFVSPEVFVTLGVISLLENILVIVAIAKNKNLHSPMYFFICSLAVADMLVSVSNGSETIVITLLNSTDTDAQSFTVNIDNVIDSVICSSLLASICSLLSIAVDRYFTIFYALQYHNIMTVRRVGIIISCIWAACTVSGVLFIIYSDSSAVIICLISMFFTMLVLMASLYVHMFLMARLHIKRIAVLPGTGTIRQGTNMKGAITLTILIGVFVVCWAPFFLHLLFYISCPQNPYCVCFMSHFNLYLILIMCNAVIDPLIYALRSQELRKTFKEIICFYPLGGICELSSRY

The nature of data set [1]: In vitro mouse serum stability assay. The note with it: for half-life / remaining at 0.5 h: serum. In kind it is in vitro ADME.
Data set [2] has as its target mouse melanocortin 3 receptor, mMC3R-Flag, stably expressed on HEK293 cells (mouse) (UniProt P33033).
In data set [3] the target is mouse melanocortin 4 receptor, wildtype mMC4R, stably expressed on HEK293 cells (mouse) (UniProt P56450).
The test system of a further data set is male mice. Nature of the data set: ICV fasting-refeeding paradigm, energy homeostasis in TSE metabolic cages. To be noted: 5 nmol ICV. In kind it is in vivo, mouse. In short, it runs like this: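 Cannula-validated male mice were acclimated for one week in sealed TSE metabolic home cages (12 h light/dark, 23–25 °C) and tested in a cross-over design. Food was removed at lights out for a 22 h fast. At t=0, 2 h before lights out, mice received 5 nmol test compound or saline ICV and food was returned. Mice were watched visually for ≥2 h after dosing.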

The data set “FRET or BRET” concerns the molecule itself. As to the kind of experiment: FRET or BRET. (In BRET a luciferase serves as donor, and the signal depends on an acceptor being close.)
Data set [4] has as its target B1. As to the kind of experiment: FRET or BRET.

Non-standard residues stand in square brackets, D forms with d. Residues, ends and D or L forms follow the SMILES beside them. Bounds are passed on as bounds.

Usually half-life stands for how long it takes for the measured level to halve. Low values mean fast loss, high ones slow loss. What is called fraction remaining is the share of the starting amount still present when the sample was taken. Lower therefore signals more turnover.

With `N=C(N)NCCC[C@H](NC(=O)[C@@H](Cc1ccccc1)NC(=O)[C@H](Cc1cnc[nH]1)NC(=O)CNC(=O)[C@@H]1CCCN1C(=O)CNC(=O)[C@@H]1CCCN1C(=O)CNC(=O)[C@@H]1CCCN1C(=O)CNC(=O)[C@@H]1CCCN1C(=O)CNC(=O)[C@@H]1CCCN1C(=O)CNC(=O)[C@@H]1CCCN1)C(=O)N[C@@H](Cc1c[nH]c2ccccc12)C(N)=O` [CJL-1-41, (Pro-Gly)6-His-DPhe-Arg-Trp-NH2] (H-PGPGPGPGPGPGH[dF]RW-NH2), in data set [1], the half-life is 6 min and the fraction remaining at 0.5 h was not above 2%.
In data set [1], `CC(=O)N[C@@H](Cc1cnc[nH]1)C(=O)N[C@H](Cc1ccccc1)C(=O)N[C@@H](CCCNC(=N)N)C(=O)N[C@@H](Cc1c[nH]c2ccccc12)C(=O)N1CCC[C@H]1C(=O)NCC(=O)N1CCC[C@H]1C(=O)NCC(=O)N1CCC[C@H]1C(=O)NCC(=O)N1CCC[C@H]1C(=O)NCC(=O)N1CCC[C@H]1C(=O)NCC(=O)N1CCC[C@H]1C(=O)NCC(=O)N[C@@H](Cc1cnc[nH]1)C(=O)N[C@H](Cc1ccccc1)C(=O)N[C@@H](CCCNC(=N)N)C(=O)N[C@@H](Cc1c[nH]c2ccccc12)C(N)=O` [CJL-1-31, Ac-His-DPhe-Arg-Trp-(Pro-Gly)6-His-DPhe-Arg-Trp-NH2] (Ac-H[dF]RWPGPGPGPGPGPGH[dF]RW-NH2) gave a half-life of 6 min and a fraction remaining at 0.5 h not above 2%.
The molecule α-MSH (peptide) had an Agonist cAMP Based Alpha Screen Results EC50 (nM), stable mMC3R cells in data set [2] of 0.21 nM. Moreover, the Agonist cAMP Based Alpha Screen Results EC50 (nM), stable mMC4R cells in data set [3] worked out at 3.1 nM.
Consider `CC(=O)N[C@@H](Cc1cnc[nH]1)C(=O)N[C@H](Cc1ccccc1)C(=O)N[C@@H](CCCN=C(N)N)C(=O)N[C@@H](Cc1c[nH]c2ccccc12)C(N)=O` [CJL-1-14, Ac-His-DPhe-Arg-Trp-NH2], for which the amount remaining at 72 h, 10 µM in data set [1] (mouse serum) was determined as 12%. Moreover, in data set [1], the half-life is 1010 min. Further, the “adverse reactions, visual monitoring” value with male mice (at least 2 hours post treatment) is reported as “no adverse reactions”. Besides, in the data set on male mice (fasting-refeeding), the ambulatory activity entry is reported as “No significant effects”.
For the molecule `CC(=O)N[C@@H](Cc1cnc[nH]1)C(=O)N[C@H](Cc1ccccc1)C(=O)N[C@@H](CCCNC(=N)N)C(=O)N[C@@H](Cc1c[nH]c2ccccc12)C(=O)N1CCC[C@H]1C(=O)NCC(=O)N1CCC[C@H]1C(=O)NCC(=O)N1CCC[C@H]1C(=O)NCC(=O)N1CCC[C@H]1C(=O)NCC(=O)N1CCC[C@H]1C(=O)NCC(=O)N1CCC[C@H]1C(=O)NCC(N)=O` [CJL-5-35-1, Ac-His-DPhe-Arg-Trp-(Pro-Gly)6-NH2] (Ac-H[dF]RWPGPGPGPGPGPG-NH2), in data set [1], the half-life was 6 min and the amount remaining at 0.5 h is not above 2%.
Consider B1, for which the BRET ratio in the data set “FRET or BRET” came out at 90 mBU.
Turning to B2, the BRET ratio in data set [4] was 150 mBU; in “FRET or BRET” it was 100 mBU.

The values are drawn from article PMC5679024 (ACS chemical neuroscience, 2017).
